Active and inactive are the calls of the source.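 The calls were made as follows: active = fitted curve reaches 10% of the positive control caspase activation at or below the top valid tested dose; inactive = signal shifts the opposite way, plus the rest.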 Where only a bound is given, the exact number is not on record here.

Tested on in one assay: not listed separately
The experiment in a line: caspase-3/7 activation in Mel501 cells, dose response, orthogonal assay for A1 inhibitor project, cell-based, luminescence, dry powder, set 2 (AID 504365). Conditions: Mel501 cells, caspase-3/7 Glo luminescence, 6 h; at 16 µM (top of the series). The method in brief: (§1)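 Material: Mel501 cells. Amount: 2500 Mel501 cells per well. Medium: RPMI-1640, 10% FBS, TSA. Compound dosing: pin-transferred compound. Incubation: 6 h compound (37 °C, 5% CO2), then 1 h Caspase-Glo. Measured by: Caspase-Glo 3/7 luminescence. Read-out: caspase-3/7 activation, shown by rising luminescence signal.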
Take `CC1(C)CCC(c2ccc(Cl)cc2)=C(CN2CCN(c3ccc(C(=O)NS(=O)(=O)c4ccc(N[C@H](CCN5CCOCC5)CSc5ccccc5)c(S(=O)(=O)C(F)(F)F)c4)cc3)CC2)C1`: the caspase activation was 0.95% (inactive).

Still in this assay, the particulars now being: Mel501 cells, caspase-3/7 Glo luminescence, 6 h; at 35 µM (top of the series).
Consider `CCn1c(=O)c([N+](=O)[O-])c(Sc2ccc(C)cc2)c2ccccc21`, for which the caspase activation is -0.736% (inactive). The same measure, in the same setting: the same measure for `Cn1c(=O)c([N+](=O)[O-])c(Sc2ccccn2)c2ccccc21`: -1.77% (inactive); for `CCn1c(=O)c([N+](=O)[O-])c(Cl)c2ccccc21`: 2.55% (inactive). As for `Cc1ccc(S(=O)(=O)c2c([N+](=O)[O-])c(=O)n(C)c3ccccc23)cc1`, the caspase activation is -0.501% (inactive). Consider `COc1nc2ccccc2c(Cl)c1[N+](=O)[O-]`, for which the caspase activation was -1.96% (inactive).

Regarding `Cn1c(=O)c(Sc2ccccn2)c(Sc2ccccn2)c2ccccc21`, the caspase activation is -2.24% (inactive). On the same count and under the same terms, to `Cc1ccc(Sc2c(Sc3ccc(C)cc3)c3ccccc3n(C)c2=O)cc1` belongs -1.69% (inactive); to `COCCn1c(=O)c(Sc2ccc(C)cc2)c(Sc2ccc(C)cc2)c2ccccc21`, -1.29% (inactive); to `O=c1[nH]c2ccccc2c(O)c1[N+](=O)[O-]`, -2.05% (inactive).

In the case of `O=C(COc1ccc(Cl)cc1Cl)NNc1nc(N2CCOCC2)nc(N2CCOCC2)n1`, the caspase activation was -1.89% (inactive). Regarding `Cc1ccc(Sc2c([N+](=O)[O-])c(=O)n(C)c3ccccc23)cc1`, the caspase activation is -1.78% (inactive). Same read-out and setting: to `COCCn1c(=O)c([N+](=O)[O-])c(Cl)c2ccccc21` belongs 6.5% (inactive); to `COc1ccc(CCNc2nc(N3CCCC3)nc(N3CCCC3)n2)cc1OC`, 0.012% (inactive); to `Cn1c(=O)c([N+](=O)[O-])c(S(C)(=O)=O)c2ccccc21`, -1.8% (inactive).

For the molecule `COc1ccc(CCNc2nc(N3CCOCC3)nc(N3CCOCC3)n2)cc1OC`, the caspase activation was 0.627% (inactive). On to `COc1nc2ccccc2c(Sc2ccc(C)cc2)c1[N+](=O)[O-]`, for which the caspase activation is -2.73% (inactive).

Turning to `Cc1ccc(Sc2c(Sc3ccc(C)cc3)c3ccccc3n(Cc3ccccc3)c2=O)cc1`, the caspase activation was -1.23% (inactive).

With `COc1c([N+](=O)[O-])c(=O)n(C)c2ccccc12`, the caspase activation is -0.501% (inactive).

For `CCn1c(=O)c(Sc2ccc(C)cc2)c(Sc2ccc(C)cc2)c2ccccc21`, the caspase activation is -1.83% (inactive).

Take `C/C(=N\Nc1nc(N2CCCCC2)nc(N2CCCCC2)n1)c1ccc(F)cc1`: the caspase activation is -1.18% (inactive). Still for that read-out and setting: to `COc1ccc(N2CCN(c3nc(NCCc4ccc(OC)c(OC)c4)nc(N4CCOCC4)n3)CC2)cc1` belongs -1.94% (inactive). Consider `Cc1ccc(Sc2c([N+](=O)[O-])c(=O)n(Cc3ccccc3)c3ccccc23)cc1`, for which the caspase activation is -2.41% (inactive). As for `COCCn1c(=O)c([N+](=O)[O-])c(Sc2ccc(C)cc2)c2ccccc21`, the caspase activation was -1.69% (inactive).

A further assay has as its system Mel501 cells, caspase-3/7 Glo luminescence, 6 h. The description is as above.
Conditions: not given
The method in brief:
as §1
`O=c1c([N+](=O)[O-])c(Cl)c2ccccc2n1Cc1ccccc1`: the AC10 is 30.2 µM.

`O=c1[nH]c2ccccc2c(Cl)c1[N+](=O)[O-]`: the AC10 is > 35 µM (inactive). Still for that read-out and setting: the same measure for `Cn1c(=O)c([N+](=O)[O-])c(Cl)c2ccccc21`: > 35 µM (inactive).

Source of the values: PubChem BioAssay AID504365 (Broad Institute, 2011).
